Screening results: PubChem, The Scripps Research Institute Molecular Screening Center
Compounds with a hit are over-represented: about 1.9% of the library has one in this group of screens.
CHRM4 antagonist: CHRM4 antagonism in calcium assay; CHO-hM4 cells, ACh EC80, Fluo-8 calcium fluorescence; AID 624125; inhibition, % at 3 µM; P08173; 360,000 compounds, 0.73% hits;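 active = inhibition above its plate's cutoff, the mean inhibition of sample wells plus 3 SD, cut at about 27% in these data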;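 note: 0% = acetylcholine EC80 with DMSO and 100% = DMSO without agonist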
CHRM5 antagonist: CHRM5 antagonism in calcium assay. CHO-hM5 cells, Fluo-8 calcium fluorescence, ACh EC80. 360,000 compounds, 0.59% hits. inhibition, % at 3 µM. AID 624040;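 active = inhibition above a per-plate cutoff, the mean of that plate's test compounds plus 3 SD, cut at about 27% in these data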;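 note: 0% = acetylcholine EC80 with DMSO and 100% = DMSO without agonist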
Target sequence (P08912 whole entry, looked up): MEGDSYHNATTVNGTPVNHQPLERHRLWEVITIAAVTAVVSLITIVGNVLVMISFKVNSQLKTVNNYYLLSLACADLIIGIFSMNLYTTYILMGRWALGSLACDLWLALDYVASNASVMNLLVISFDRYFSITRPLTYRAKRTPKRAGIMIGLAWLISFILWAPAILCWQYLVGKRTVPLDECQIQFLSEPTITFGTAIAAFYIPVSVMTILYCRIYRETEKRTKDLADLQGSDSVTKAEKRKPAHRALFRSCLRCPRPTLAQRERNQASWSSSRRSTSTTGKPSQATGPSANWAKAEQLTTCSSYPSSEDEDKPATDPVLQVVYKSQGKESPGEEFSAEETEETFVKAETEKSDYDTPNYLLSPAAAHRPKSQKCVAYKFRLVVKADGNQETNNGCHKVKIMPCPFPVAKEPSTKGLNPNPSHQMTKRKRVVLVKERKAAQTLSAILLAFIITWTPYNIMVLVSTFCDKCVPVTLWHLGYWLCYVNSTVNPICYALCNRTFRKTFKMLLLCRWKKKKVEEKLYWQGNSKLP
CHRM4 agonist: agonists of human muscarinic M4 receptor (CHRM4). activation, % at 3 µM. P08173. CHO-K1 hM4/Gqi5, Fluo-8 calcium fluorescence; vehicle 0%, full acetylcholine response 100%. AID 624127. 360,000 compounds, 0.14% hits;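 active = activation above the run mean over all test wells plus 3 SD, cut at about 32% in these data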;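 note: peak over basal fluorescence ratio per well then scaled between controls; 0% = DMSO wells and 100% = acetylcholine at EC100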
M5 ag: CHRM5 agonism in calcium assay; CHO-K1 hM5 cells, Fluo-8 calcium fluorescence; 0% DMSO wells, 100% maximal acetylcholine response; 360,000 compounds, 0.19% hits; activation, % at 3 µM; AID 624037; P08912;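 active = activation above the run's mean over test compounds plus 3 SD, cut at about 23% in these data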;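 note: signal is peak over basal fluorescence ratio across the kinetic read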
CHRM4 PAM: CHRM4 positive allosteric modulation. AID 624126. 360,000 compounds, 0.4% hits. CHO-K1 hM4/Gqi5, Fluo-8 calcium fluorescence, ACh EC20; 0% = ACh EC20, 100% = maximal ACh. activation, % at 3 µM. P08173;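 active = activation above its plate's cutoff, the mean activation of sample wells plus 3 SD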
CHRM5 PAM: positive allosteric modulators of human muscarinic M5 receptor. P08912. CHO-K1 hM5, Fluo-8 calcium, ACh EC20 PAM; 0% = ACh EC20, 100% = ACh EC100. activation, % at 3 µM. 360,000 compounds, 0.3% hits. AID 624038;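 active = activation above the run cutoff, the mean activation of all test compounds plus 3 SD, cut at about 18% in these data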
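System: CHO-K1 cell line with stable human muscarinic M5 receptor expression | Also added: EC20 acetylcholine as agonist stimulus | Compound: One concentration, 3 µM final (nominal) | Timing: Fluo-8 loading 80 min at 37 °C plus 30 min room temperature | Measured by: Fluo-8 calcium dye fluorescence, kinetic read | Read-out basis: % activation, ACh-normalized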
Active calls of the source: *; ! = a repeat was not active.

SMILES | CHRM4 antagonist | CHRM5 antagonist | CHRM4 agonist | M5 ag | CHRM4 PAM | CHRM5 PAM
Cc1cccc(NC(=S)NC2CCN(Cc3ccccc3)CC2)c1C | 4.9 | -6.8 | 4.8 | 0.2 | 23.6* | 8.7
CCOC(=O)Cc1nn(Cc2ccccc2)c(=O)c2ccccc12 | -0.4 | -7.9 | 0.8 | -2.5 | -2.2 | -1.0
CC(=O)Nc1ccc(NC(=O)CNC(=O)c2sc3ccccc3c2Cl)cc1 | -7.8 | 2.6 | 0.5 | 3.1 | 6.0 | 1.5
CCCCNc1cc(C)nc(NCc2ccccc2)n1 | 32.6* | 32.7* | 23.2 | 7.1 | -6.1 | -21.0
O=C(Nc1ccccc1)C(=O)Nc1ccc2c(c1)N(C(=O)C1CC1)CCC2 | -12.3 | -4.5 | 6.8 | 1.7 | 17.4* | 0.5
Cc1cc(SCC(=O)c2cccs2)n2nc(C)c(-c3ccc(Cl)cc3)c2n1 | -3.5 | 9.4 | 1.4 | 3.9 | 23.2* | 12.7
CCC(C)Sc1cccc(-c2nc3ccc(C)cn3c2NCc2ccccc2)c1 (stereo unspecified) | 46.6* | 23.1 | 13.2 | 0.3 | -8.4 | -26.3
COc1ccc(NC(=O)Nc2ccc3c(c2)C(=O)N([C@H](C)CO)C[C@H](C)[C@@H](CN(C)S(C)(=O)=O)O3)cc1 | -7.6 | 1.4 | 1.4 | 3.3 | 11.2 | 2.1
O=[N+]([O-])c1ccc(/C=C/C2=NN(c3ccccc3)C(c3ccco3)C2)o1 (stereo unspecified) | 26.3 | 51.7* | 28.3 | 57.8* | -15.2 | -23.6
CCOC(=O)c1cnc2c(C)cccc2c1NCCCN1CCOCC1 | -1.8 | 4.7 | 3.6 | -2.0 | 20.2* | 2.0
COc1ccccc1C(=O)N/C(=C\c1cn(C)c2ccccc12)C(=O)NCCCn1ccnc1 | -0.3 | 5.5 | 1.2 | -4.3 | -2.2 | -1.1
CN(C)CCNc1oc(COc2cccc(Cl)c2)nc1C#N | 15.2 | -5.5 | 0.8 | 1.1 | -4.3 | 4.3
CC(=O)c1cccc(S(=O)(=O)N2CCC(C(=O)Nc3cccc(C(=O)NC4CC4)c3)CC2)c1 | -2.7 | 5.2 | 1.2 | 0.0 | 6.4 | 0.8
Cc1occc1C(=O)Nc1c(F)c(F)c(F)c(F)c1F | 7.6 | -13.8 | -0.1 | -5.5 | 4.6 | 18.2*
CCc1ccc2[nH]c(=O)c(C(c3nnnn3Cc3ccc(OC)cc3)N3CCOCC3)cc2c1 (stereo unspecified) | 5.2 | -0.6 | 2.1 | 0.6 | 38.9* | -3.8
O=C(CCCOc1ccc(Cl)cc1)NC1CCCCC1 | -5.4 | -1.0 | -0.2 | 0.2 | 1.8 | -2.6
COc1ccc(S(=O)(=O)N2CCCOC2CNC(=O)C(=O)NC2CCCC2)cc1 (stereo unspecified) | -16.8 | -18.1 | 3.4 | 1.1 | 9.6 | 29.6*
COC(=O)c1ccc(CN2CCCC(CCC(=O)NCc3ccc(C)o3)C2)cc1 (stereo unspecified) | 59.0* | 8.4 | 0.5 | -10.9 | -20.3 | 0.5
COc1cc(/C=C/C(=O)O)cc(S(=O)(=O)NC2CCCC2)c1OC | 98.1* | 5.2 | -1.5 | -2.4 | -51.9 | -5.7
O=C(NN1C(=O)/C(=C/c2ccc(O)cc2)SC1=S)c1cccc(O)c1 | 13.8 | 11.2 | 13.3 | 25.1* | -8.0 | -4.8
Cc1ccccc1C(=O)O/N=C(\c1ccccc1)c1ccccn1 | -4.5 | -6.0 | 2.6 | -1.8 | 21.9* | 5.7
COc1ccc2oc(C(=O)OCC(=O)N(C)C3CCS(=O)(=O)C3)c(C)c2c1 (stereo unspecified) | -5.1 | 2.0 | 2.3 | -3.2 | 4.3 | -0.2
CC(=O)NS(=O)(=O)c1ccc(NC(=O)CSc2ccc(C)cc2)cc1 | -11.5 | -7.5 | 1.8 | -0.5 | 18.8* | 3.3
C[n+]1c2cc(N)ccc2cc2ccc(N)cc21 | 27.0*! | 19.0 | 93.6* | 43.6* | -15.8 | -8.8
Cc1c(Br)c([N+](=O)[O-])nn1C(C)C(=O)N1CCc2ccccc2C1 (stereo unspecified) | 54.8* | 20.7 | 1.0 | -8.2 | -14.2 | -13.5
SMILES | CHRM4 antagonist | CHRM5 antagonist | CHRM4 agonist | M5 ag | CHRM4 PAM | CHRM5 PAM
O=C(Nc1cccc(F)c1)N1CCc2nc(NCc3cccc(Oc4ccccc4)c3)ncc2C1 | -13.4 | 6.5 | 5.5 | -0.9 | -6.0 | -10.5
NS(=O)(=O)c1ccc(Nc2nc(-c3ccc4ccccc4c3)cs2)cc1 | 36.9* | 3.9 | 7.0 | 19.6 | 6.4 | 8.1
Cc1ccc(-n2c(CSc3nc(C)cc(C)n3)nnc2SCC(=O)Nc2nccs2)cc1 | 38.0* | -6.0 | 2.8 | 4.4 | 24.9 | 9.2
Cc1c(C(=O)NCCC2=CCCCC2)oc2ccc(S(=O)(=O)N3CCOCC3)cc12 | 13.9 | 27.8* | 16.1 | 2.6 | -14.4 | -23.0
O=[N+]([O-])c1ccc(S(=O)(=O)c2cccc(C(F)(F)F)c2)nc1 | 45.6* | 16.8 | 2.9 | -2.4 | -6.1 | -2.3
CCC(=O)N1CCCC(C)(C(=O)NS(=O)(=O)c2cccs2)C1 (stereo unspecified) | -14.6 | -1.4 | 0.1 | -0.8 | 6.4 | -5.1
CCN1/C(=C/C=C/c2sc3ccccc3[n+]2CC)Sc2ccccc21 | 15.6 | 17.9 | 11.2 | 3.5 | -8.5 | -12.5
CCN(CC)C1CCN(C(=O)c2cc(COc3cccc4cccnc34)on2)C1 (stereo unspecified) | 38.3* | 8.8 | 1.3 | -8.0 | -24.7 | -3.8
COc1ccc(CCC(C)NC2C3CC4CC(C3)CC2C4)cc1 (stereo unspecified) | 66.1* | 21.1 | 7.3 | -7.6 | -34.0 | -15.6
Cc1ccc(NC(=O)COC(=O)c2c[nH]c3ccccc23)cc1C | 3.2 | 11.5 | 5.0 | -0.9 | -6.4 | -10.0
Cc1ccc(SCC(=O)Nc2ccc(S(=O)(=O)Nc3ncccn3)cc2)cc1 | 5.0 | 12.5 | 0.6 | -5.6 | -2.9 | -3.5
O=C(Nc1ccccc1Cl)c1cc(S(=O)(=O)N2CCCC(C(=O)O)C2)ccc1F (stereo unspecified) | -17.8 | 4.5 | -0.8 | 1.9 | 51.4* | -3.5
CCN(CC)S(=O)(=O)c1ccc(N2CCN(C)CC2)c(NC(=O)c2cc(=O)c3ccccc3o2)c1 | 3.4 | -0.2 | 2.5 | -0.6 | -1.1 | 0.2
CCc1ccc(CN2CCC(n3nccc3NC(=O)C3CCCC3)CC2)cc1 | -8.2 | 9.8 | 1.9 | -2.7 | 1.3 | -8.6
O=C(Nc1ccc(Cl)c(Cl)c1)c1cccc(S(=O)(=O)NCc2cccnc2)c1 | 21.7 | 33.6* | 22.7 | 13.4 | -11.4 | -18.5
Cc1cccc(-n2ncc3c(N4CCOCC4)ncnc32)c1 | -10.6 | -3.9 | 6.4 | 3.1 | 7.0 | -0.5
